Data set [1] in a line: folding enthalpy; higher = less favourable; fluorescence melt of hairpins on a sequencing array, two-state fit. The conditions noted are these: sodium 0.088 M. The essentials:
(§1)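 Two-state fits, bootstrapped, provided melting temperature and folding enthalpy from Cy3 fluorescence normalised to pre-quench Cy3 and to control constructs. Library hairpins with annealed Cy3 and quencher oligos were imaged on a sequenced MiSeq flow cell in 50 mM Na-HEPES pH 8.0, 25 mM NaCl, at 2.5 °C intervals up to 60 °C. Four replicates were combined with inverse-variance weighting. A 9.35 °C upward shift was applied to fitted temperatures to match UV melts.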

Data set [2] can be described thus: melting temperature; fluorescence melt of hairpins on a sequencing array, two-state fit, raised by 9.35 °C to match UV melts. As to conditions: sodium 0.088 M. The essentials:
as §1

Consider GTGCAGGGAAACCTACAC (((.(((....))).))), for which the folding enthalpy in data set [1] was -31.9 kcal/mol. Besides, the Tm in data set [2] came out at 41.5 °C.
The like results for GTGCATACGAAAGTACAC (((..(((....)))))) were, in that order, -8.91 kcal/mol and 29.3 °C.
The corresponding values for GTGCATCGAAAGATCCAC (((.(((....))).))) are -28.2 kcal/mol and 38.1 °C.
With GTGCATGGAAACACGCAC ((((.((....)).)))), the folding enthalpy in data set [1] is -34.6 kcal/mol. For the same sequence, the Tm in data set [2] stood at 47.7 °C.
The like results for GTGCATGGAAACATGCAC (((((((....))))))) were, in that order, -33.8 kcal/mol and 68.6 °C.
As to GTGCATGGAAACATGTGC (..((((....))))..), the folding enthalpy in data set [1] is -25 kcal/mol. In addition, in data set [2], the Tm came to 43 °C.
The like results for GTGCCACGAAAGTGACAC (((.(((....))).))) were, in that order, -40.9 kcal/mol and 56.5 °C.
The corresponding values for GTGCCAGCGAAAGCTCAC (((..(((....)))))) are -6.66 kcal/mol and 52.6 °C.
The corresponding values for GTGCCAGGAAACCAGCAC ((((..(....)..)))) are -28.8 kcal/mol and 41.5 °C.
On to GTGCCAGGAAACTGGTGC (..((((....))))..), for which the folding enthalpy in data set [1] was -26.2 kcal/mol. Moreover, the Tm in data set [2] was 48 °C.
The like results for GTGCCCCGAAAGGGCCAC (((.(((....))).))) were, in that order, -13.4 kcal/mol and 51.3 °C.
The like results for GTGCCCGAAAGGGACAC ((((((....))).))) were, in that order, -25.5 kcal/mol and 58.7 °C.
The like results for GTGCCCGAAAGGGCCAC ((((((....))).))) were, in that order, -7.47 kcal/mol and 57.2 °C.
With GTGCCCGAAAGGGTACAC ((((((....)))..))), in data set [1], the folding enthalpy was -13.9 kcal/mol. In addition, the Tm in data set [2] is 61.6 °C.
For the sequence GTGCCGCGAAAGCGCCAC (((.(((....))).))), the folding enthalpy in data set [1] is -18.2 kcal/mol. Besides, the Tm in data set [2] is 53.8 °C.
The like results for GTGCCGGGAAACCAGCAC ((((.((....)).)))) were, in that order, -33.9 kcal/mol and 50.1 °C.
The like results for GTGCCGGGAAACCGACAC (((.(((....))).))) were, in that order, -33.5 kcal/mol and 52.9 °C.
On to GTGCCGGGAAACTGGCAC (((((.(....).))))), for which the folding enthalpy in data set [1] is -37 kcal/mol. In data set [2], the Tm is 66 °C.
As for GTGCCTACGAAAGTACAC (((..(((....)))))), the folding enthalpy in data set [1] was -4.56 kcal/mol. Besides, the Tm in data set [2] was 37.8 °C.
The like results for GTGCCTCCGAAAGGACAC (((..(((....)))))) were, in that order, -8.63 kcal/mol and 52.4 °C.
The like results for GTGCCTCGAAAGAGTCAC (((.(((....))).))) were, in that order, -29.5 kcal/mol and 50.4 °C.
The corresponding values for GTGCCTGGAAACGGGCAC (((((.(....).))))) are -36.8 kcal/mol and 65.5 °C.
On to GTGCCTGGAAACGGGTAC ((.((.(....).)).)), for which, in data set [1], the folding enthalpy is -18.6 kcal/mol. In addition, the Tm in data set [2] was found to be 44 °C.
With GTGCGACGAAAGTCCAC (((.(((....)))))), the folding enthalpy in data set [1] was -29.4 kcal/mol. Further, the Tm in data set [2] stood at 52 °C.
The like results for GTGCGAGGAAACCCGCAC (((((.(....).))))) were, in that order, -34.6 kcal/mol and 58.1 °C.
The corresponding values for GTGCGCCGAAAGGCCAC (((.(((....)))))) are -21.3 kcal/mol and 58.6 °C.
The corresponding values for GTGCGCCGAAAGGCCCAC (((.(((....))).))) are -24.4 kcal/mol and 48.5 °C.
In the case of GTGCGCGAAAGCGAACAC ((((((....)))..))), the folding enthalpy in data set [1] was -12.6 kcal/mol. Further, in data set [2], the Tm was 58.5 °C.
As for GTGCGCGAAAGCGACAC ((((((....))).))), in data set [1], the folding enthalpy was -16.9 kcal/mol. Further, the Tm in data set [2] turned out to be 63.8 °C.
The like results for GTGCGCGGAAACGTGCAC ((((.((....)).)))) were, in that order, -35.4 kcal/mol and 67.5 °C.
With GTGCGTACGAAAGTACAC (((..(((....)))))), in data set [1], the folding enthalpy was -10.5 kcal/mol. Besides, the Tm in data set [2] was found to be 54.1 °C.
As for GTGCGTCGAAAGACACAC (((.(((....))).))), the folding enthalpy in data set [1] was -39 kcal/mol. In data set [2], the Tm is 53.5 °C.
Regarding GTGCGTCGAAAGACCAC (((.(((....)))))), the folding enthalpy in data set [1] is -29.6 kcal/mol. Further, the Tm in data set [2] was determined as 56.2 °C.
The like results for GTGCGTGCGAAAGCACAC (((..(((....)))))) were, in that order, -9.15 kcal/mol and 63.5 °C.
As to GTGCGTGGAAACGCGCAC (((((.(....).))))), the folding enthalpy in data set [1] was -23.7 kcal/mol. Also, the Tm in data set [2] came out at 65.6 °C.
The like results for GTGCGTTCGAAAGAACAC (((..(((....)))))) were, in that order, -11.7 kcal/mol and 54.1 °C.
The corresponding values for GTGCTACCGAAAGGTCAC (((..(((....)))))) are -15.5 kcal/mol and 37 °C.
For GTGCTAGGAAACCAGCAC (((((.(....).))))), the folding enthalpy in data set [1] is -37 kcal/mol. In addition, in data set [2], the Tm amounted to 49.9 °C.
Take GTGCTCACGAAAGTGCAC (((..(((....)))))): the folding enthalpy in data set [1] is -19.9 kcal/mol. Besides, the Tm in data set [2] came to 48.3 °C.
In the case of GTGCTGCGAAAGCACAC (((.(((....)))))), the folding enthalpy in data set [1] was -19.4 kcal/mol. Further, in data set [2], the Tm worked out at 55.3 °C.
The corresponding values for GTGCTGCGAAAGCACCAC (((.(((....))).))) are -15 kcal/mol and 52.6 °C.
The corresponding values for GTGCTGGCGAAAGCCCAC (((..(((....)))))) are -10.3 kcal/mol and 49.3 °C.
The corresponding values for GTGCTGGGAAACTAGCGC (.(((.(....).))).) are -29.7 kcal/mol and 45.5 °C.
For GTGCTGGGAAACTGGCAC ((((..(....)..)))), in data set [1], the folding enthalpy was -26.2 kcal/mol. For the same sequence, the Tm in data set [2] came to 49.7 °C.
For the sequence GTGCTTCGAAAGAAACAC (((.(((....))).))), in data set [1], the folding enthalpy was -36 kcal/mol. The Tm in data set [2] is 45.6 °C.
The like results for GTGCTTCGAAAGAACAC (((.(((....)))))) were, in that order, -32.1 kcal/mol and 42.8 °C.
For the sequence GTGCTTGGAAACAAACAC (((.(((....))).))), in data set [1], the folding enthalpy is -28.9 kcal/mol. Besides, the Tm in data set [2] was 39.1 °C.
The corresponding values for GTGCTTGGAAACAAGTGC (..((((....))))..) are -21 kcal/mol and 43 °C.
GTGCTTGGAAACGAGTAC ((.((.(....).)).)): in data set [1], the folding enthalpy is -19.3 kcal/mol. In data set [2], the Tm was determined as 35 °C.
With GTGGAAGGAAACTTCCGC (.(((((....))))).), the folding enthalpy in data set [1] is -24.1 kcal/mol. Moreover, the Tm in data set [2] came out at 51.1 °C.
The corresponding values for GTGGAAGGAAACTTTCGC (.(.(((....))).).) are -20 kcal/mol and 30 °C.
The corresponding values for GTGGACCGAAAGGTTCAC (((.(((....))).))) are -36.7 kcal/mol and 59.8 °C.
The like results for GTGGACGAAAGTCCCAC ((((((....))).))) were, in that order, -12.1 kcal/mol and 48.8 °C.
Consider GTGGACGAAAGTCGACAC ((((((....)))..))), for which the folding enthalpy in data set [1] is -21.8 kcal/mol. Moreover, the Tm in data set [2] stood at 47.5 °C.

For the origin of these results see the array DNA melting data of Ke et al. (doi:10.1101/2024.01.08.574731).
